Entries after “also recorded” stand apart in the source; their conditions may differ.
Tests used:
NF-κB [1] = assay: NF-κB protein expression in RAW264.7 cells by immunofluorescence; assay type: cell-based; settings: LPS-induced RAW264.7 cells, 1 μM, 24 h, vs model group
TLR4 [2] = assay: TLR4 protein expression in RAW264.7 cells by Western blot; assay type: cell-based; settings: LPS-induced RAW264.7 cells, 1 μM, 24 h, vs model group
How it was run: (§1)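 Lysis was in RIPA containing 1% PMSF on ice for 3–4 h, followed by centrifugation at 12000 rpm for 15 min. Supernatants were stored at −80 °C, and TLR4 and TNF-α protein were detected by Western blot.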

TLR4 [3] = assay: TLR4 protein expression in RAW264.7 cells by immunofluorescence; assay type: cell-based; settings: LPS-induced RAW264.7 cells, 1 μM, 24 h, vs model group
How it was run: (§2)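 They were PBS-washed, fixed in 4% fixative for 45 min, permeabilised with 0.25% Triton for 15 min and blocked with 5% BSA for 10 min. Staining used rabbit anti-mouse TLR4 or TNF-α (1:100, 4 °C overnight), FITC anti-rabbit (1:400, 37 °C, 30 min) and DAPI. Mean cell fluorescence was read by confocal microscopy.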

TNF-α [4] = assay: Rat CIA model, serum TNF-α concentration; assay type: in vivo; settings: CIA rats, 50 and 100 (mg/kg)/day oral, compared with model group
TNF-α [5] = assay: TNF-α protein expression in RAW264.7 cells by immunofluorescence; assay type: cell-based; settings: LPS-induced RAW264.7 cells, 1 μM, 24 h, vs model group
How it was run: as §2

TNF-α [6] = assay: TNF-α mRNA expression in RAW264.7 cells by RT-PCR; assay type: cell-based; settings: LPS-induced RAW264.7 cells, 1 μM, 24 h, vs model group
NF-κB [7] = assay: NF-κB mRNA expression in RAW264.7 cells by RT-PCR; assay type: cell-based; settings: LPS-induced RAW264.7 cells, 1 μM, 24 h, vs model group
IL-1β = IL-1β level in supernatant of LPS-induced RAW264.7 cells; assay type: cell-based; settings: RAW264.7 cells supernatant, LPS 1 μg/mL, 1 μM, 48 h
How it was run: (§3)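 RAW264.7 cells were allowed to attach, then the medium was replaced with 1 μg/mL LPS plus test compound at final concentrations of 1, 10 and 100 μM, with DMSO used for solubilisation where needed. […] After 48 h culture, the supernatant was assayed for IL-1β, IL-6 and TNF-α. Values are means of three independent experiments, mean ± SD, compared by one-way ANOVA.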

IL-6 [8] = assay: Rat CIA model, serum IL-6 concentration; assay type: in vivo; settings: CIA rats, 50 and 100 (mg/kg)/day oral, compared with model group
TLR4 [9] = assay: TLR4 mRNA expression in RAW264.7 cells by RT-PCR; assay type: cell-based; settings: LPS-induced RAW264.7 cells, 1 μM, 24 h, vs model group
TNF-α [10] = assay: TNF-α level in supernatant of LPS-induced RAW264.7 cells; assay type: cell-based; settings: RAW264.7 cells supernatant, LPS 1 μg/mL, 1 μM, 48 h
How it was run: as §3

TNF-α [11] = assay: TNF-α protein expression in RAW264.7 cells by Western blot; assay type: cell-based; settings: LPS-induced RAW264.7 cells, 1 μM, 24 h, vs model group
How it was run: as §1

[12] = tested on: CIA (collagen-induced arthritis) model; assay: Rat CIA; assay type: in vivo; settings: for paw volume of rats: CIA rats, 15 days
NF-κB [13] = assay: NF-κB protein expression in RAW264.7 cells by Western blot; assay type: cell-based; settings: LPS-induced RAW264.7 cells, 1 μM, 24 h, vs model group
IL-6 [14] = assay: IL-6 level in supernatant of LPS-induced RAW264.7 cells; assay type: cell-based; settings: RAW264.7 cells supernatant, LPS 1 μg/mL, 1 μM, 48 h
How it was run: as §3

[15] = Pharmacokinetics in Sprague-Dawley rats; assay type: in vivo, rat; settings: for maximum concentration: SD rats; for half-life: male, Sprague-Dawley, rat, plasma
How it was run: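 Male SD rats (6–8 weeks) received test compound in 10% DMSO + 10% Solutol HS15 + 80% (20% HP-β-CD saline), either 20 mg/kg via foot dorsal vein or 100 mg/kg by oral gavage. Samples were kept on wet ice and spun at 2000g for 5 min at 4 °C within 15 min. Plasma was analysed by LC-MS/MS.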

CC(=O)CC(=O)C1CC(C)C(=O)C1=O (stereo not drawn) [Compound 3k, 3-Methyl-5-(3-oxobutanoyl) cyclopentane-1,2-dione]
expression of NF-κB protein (immunofluorescence) (NF-κB [1]): significantly down-regulated | expression of TLR4 protein (Western blot) (TLR4 [2]): significantly down-regulated | expression of TLR4 protein (immunofluorescence) (TLR4 [3]): significantly down-regulated | serum TNF-α concentration (TNF-α [4]): decreased significantly and reached the normal level | expression of TNF-α protein (immunofluorescence) (TNF-α [5]): significantly down-regulated | expression of TNF-α gene (RT-PCR) (TNF-α [6]): significant down-regulated | expression of NF-κB gene (RT-PCR) (NF-κB [7]): significant down-regulated | Inflammatory factor IL-1β (IL-1β): 278.6 ± 58.1 pg/L | serum IL-6 concentration (IL-6 [8]): decreased significantly and reached the normal level | expression of TLR4 gene (RT-PCR) (TLR4 [9]): significant down-regulated | Inflammatory factor TNF-α (TNF-α [10]): 217.8 ± 20.3 pg/L | expression of TNF-α protein (Western blot) (TNF-α [11]): significantly down-regulated | paw volume of rats ([12]; high dose 100 (mg/kg)/day oral): basically unchanged | paw volume of rats ([12]; low dose 50 (mg/kg)/day oral): basically unchanged | effect in collagen-induced arthritis model compared with methotrexate ([12]; administered orally): effects similar to those of methotrexate; also recorded: effect similar to that of the positive control group methotrexate | expression of NF-κB protein (Western blot) (NF-κB [13]): significantly down-regulated | Inflammatory factor IL-6 (IL-6 [14]): 96.6 ± 9.8 pg/L | maximum concentration ([15]; intravenous dose 20 mg/kg): 1603 ng/mL | maximum concentration ([15]; oral dose 100 mg/kg): 2014 ng/mL | half-life ([15]; iv, 20 mg/kg): 30 to 60 min | half-life ([15]; po, 100 mg/kg): 30 to 60 min

CCCCCC1C(=O)C(C(=O)CC(C)=O)CC1CC(=O)OC (stereo not drawn) [Compound 3j, Methyl 2-(3-oxo-4-(3-oxobutanoyl)-2-pentylcyclopentyl)acetate]
Inflammatory factor IL-1β (IL-1β): 488.8 ± 66.1 pg/L | Inflammatory factor TNF-α (TNF-α [10]): 400.6 ± 60.2 pg/L | Inflammatory factor IL-6 (IL-6 [14]): 163.8 ± 25.9 pg/L

CN(Cc1cnc2nc(N)nc(N)c2n1)c1ccc(C(=O)N[C@@H](CCC(=O)O)C(=O)O)cc1 [methotrexate, reference compound]
expression of TLR4 protein (Western blot) (TLR4 [2]): significantly down-regulated | expression of TLR4 protein (immunofluorescence) (TLR4 [3]): significantly down-regulated | expression of TNF-α protein (immunofluorescence) (TNF-α [5]): significantly down-regulated | expression of TNF-α gene (RT-PCR) (TNF-α [6]): significantly down-regulated | Inflammatory factor IL-1β (IL-1β): 337.6 ± 47.8 pg/L | expression of TLR4 gene (RT-PCR) (TLR4 [9]): significantly down-regulated | Inflammatory factor TNF-α (TNF-α [10]): 236.8 ± 18.7 pg/L | expression of TNF-α protein (Western blot) (TNF-α [11]): significantly down-regulated | Inflammatory factor IL-6 (IL-6 [14]): 114.1 ± 2.8 pg/L

CCOC(=O)C1CCC(C(=O)CC(C)=O)C1=O (stereo not drawn) [Compound 3h, Ethyl 2-oxo-3-(3-oxobutanoyl)cyclopentane-1-carboxylate]
Inflammatory factor IL-1β (IL-1β): 506.0 ± 65.1 pg/L | Inflammatory factor TNF-α (TNF-α [10]): 524.7 ± 48.5 pg/L | Inflammatory factor IL-6 (IL-6 [14]): 197.4 ± 21.3 pg/L

CC(=O)CC(=O)C1CCC(C(C)=O)C1=O (stereo not drawn) [Compound 3i, 1-(3-Acetyl-2-oxocyclopentyl)butane-1,3-dione]
Inflammatory factor IL-1β (IL-1β): 558.4 ± 66.9 pg/L | Inflammatory factor TNF-α (TNF-α [10]): 424.5 ± 87.6 pg/L | Inflammatory factor IL-6 (IL-6 [14]): 205.2 ± 25.9 pg/L

COC(=O)C1CCC(C(=O)CC(C)=O)C1=O (stereo not drawn) [Compound 3g, Methyl 2-oxo-3-(3-oxobutanoyl)cyclopentane-1-carboxylate]
Inflammatory factor IL-1β (IL-1β): 408.2 ± 69.1 pg/L | Inflammatory factor TNF-α (TNF-α [10]): 339.8 ± 49.2 pg/L | Inflammatory factor IL-6 (IL-6 [14]): 170.3 ± 25.3 pg/L

CC(=O)CC(=O)C1CCCC1=O (stereo not drawn) [Compound 3a, 1-(2-Oxocyclopentyl)butane-1,3-dione]
Inflammatory factor IL-1β (IL-1β): 512.0 ± 85.0 pg/L | Inflammatory factor TNF-α (TNF-α [10]): 520.6 ± 54.6 pg/L | Inflammatory factor IL-6 (IL-6 [14]): 196.2 ± 14.3 pg/L

— article PMC11359639 (ACS Omega, 2024)
